Measured values published in the RNAGym collection of RNA variant scans (doi:10.1126/science.aae0568).
This sample holds only a part of the variants without activity.

B1: tRNA (parent)
chain: GUUCCGUUGGCGUAAUGGUAACGCGUCUCCCUCCUAAGGAGAAGACUGCGGGUUCGAGUCCCGUACGGAACG

Variants of: B1
Experiment: yeast fitness relative to wild type (ratio to wild type); higher = fitter; tRNA-Arg(CCU), competitive growth, 37 C, YPD
Method in brief: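 The tRNA-Arg(CCU) gene variants were made by chemical synthesis with a 3% per-site mutation rate at 69 sites and inserted at the native genomic locus of Saccharomyces cerevisiae. After pooling, the strains were competed in YPD at 37°C for 24 hours in six parallel replicates. Gene amplicons from the start population and each end population were read by 100-nucleotide paired-end sequencing, and Darwinian fitness relative to wild type was taken from genotype frequency changes. Genotypes needed ≥ 100 starting reads, and estimates < 0.5 were set to 0.5.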

| Variant | yeast fitness |
| --- | --- |
| GUUCUGUUGGCGUAAUGGUAACCCGUCUCCCUCCUAAGGAGAAGACUGCGGGUUCGAGUCCCGUACGGCACG [C5U G23C A69C] | ≤ 0.5 |
| GUUCUGUUGGCGUAAUGGUAACGCAUCUCCCUCCUAAGGAGAAGACUGCGGGUUCGAGUCCCGUACGGCACG [C5U G25A A69C] | 0.728 |
| GUUCUGUUGGCGUAAUGCUAACGCGUCUCCCUCCUAAGGAGAAGACUGCGGGUUCGAGUCCCGUUCGGAACG [C5U G18C A65U] | 0.601 |
| GUUCUGUUGGCGUAAUGGUAACGCAUCUCCCUCCUAAGGAGAAGACUGCGGGUUCGAGUCCCGUACGGAACG [C5U G25A] | 0.891 |
| GUUCUGUUGGCGUAAUGGUAACGCCUCUCCCUCCUAAGGAGAAGACUGCGGGUUCGAGUCCCGUACGGAACG [C5U G25C] | 0.997 |
| GUUCUGUUGGCGUAAUGGUAACACGUCUCCCUCCUAAGGAGAAGAGUGGGGGUUCGAGUCCCGUACGGAACG [C5U G23A C46G C49G] | ≤ 0.5 |
| GUUCUGUUGGCGUAAUGGUAACGCAUCUCCCUCCUAAGGCGAAGACUGCGGGUUCGAGUCCCGUACGGAACG [C5U G25A A40C] | ≤ 0.5 |
| GUUCUGUUGGCGUAAUGGUAACGCGUCUCCCUCCUAAGGAAAAGAACGCGGGUUCGAGUCCCGUACGGAACG [C5U G41A C46A U47C] | 0.568 |
| GUUCUGUUGGCGUAAUGGUAACGCCUCUCCCUCCUAAGGAGAAGACUGAGGGUUCCAGUCCGGUACGGAACG [C5U G25C C49A G56C C62G] | ≤ 0.5 |
| GUUCUGUUGGCGUAAUGGUAACACGUCUCCUUCCUAAGGAGAAGACUGCGGGUUCGAGUCCCGUGCGGAACG [C5U G23A C31U A65G] | ≤ 0.5 |
| GUUCUGUUGGCGUAAUGGUAACGCGUCUCCCUCCUAACCGGAAAAGUGCGGAUUCGAGGCCCGUACGGAACG [C5U G38C G39C A40G G44A C46G G52A U59G] | ≤ 0.5 |
| GUUCUGUUGGCGUAAUGCUAACGCGUCCCCCUCCUAAGGAGAAGACUGCGGGUUCGAGUCCCAUACGGAACG [C5U G18C U28C G63A] | ≤ 0.5 |
| GUUCUGUUGGCGUAAUGGUAACGCGUCUCCCUCCUAAGAAGAAGACUGCGGGUUCGCGUCCCGUACGGAACG [C5U G39A A57C] | 0.656 |
| GUUCUGUUGGCGUAAUGCUAACGCGUCUCCCUCCUAAGGAGAAGACUGCGGGUUCGAGUCUCGUACGGAACG [C5U G18C C61U] | 0.565 |
| GUUCUGUUGGCGUAAUGGUAACGCGUCUCCCUCCUAAGAAGAAGACUGCGGGUUUGAGUCCCGUACGGAACG [C5U G39A C55U] | 0.614 |
| GUUCUGUUGGCGUAAUGGUAACGCGUCUCCCUCCUAAAGAGGAGACUGCGGGUUCGAGUCCCGUACGGAACG [C5U G38A A42G] | 0.605 |
| GUUCUGUUGGCGUAAUGGUAACGCGUCUCCCUCCUAAAGAGAAGACUGCGGGUUCGAGUCCCGUACGGAACG [C5U G38A] | 1.03 |
| GUUCUGUUGGCGUAAUGGUAACCCGUCUCCCUCCUAAGGAGAAGACUGCGGGUUCGAGUCCCGUACGGAACG [C5U G23C] | 0.644 |
| GUUCUGUUGGCGUAAUGGUAACACGUCUCCCUCCUAAGGAGAAGACUGCGGGUUCGAGUCCCGUACGGAACG [C5U G23A] | 0.742 |

| Variant | yeast fitness |
| --- | --- |
| GUUCUGUUGGCGUAAUGCUAAAGCGUCUCCCUCCUAAGGAGAAGACUGCGGGUACGAGUCCCGUGCGGAACG [C5U G18C C22A U54A A65G] | ≤ 0.5 |
| GUUCUGUUGGCGUAAUGGUAACGCGUCUCCCUCCUAAGCAGAAGACUGCGGGUUCGAGAGCCGUACGGAACG [C5U G39C U59A C60G] | ≤ 0.5 |
| GUUCUGUUGGCGUAAUGGUAACGCCUGUCCCUCCUAAGGAGAAGACUGCGGGUUCGAGUCCCGUACGGAACG [C5U G25C C27G] | ≤ 0.5 |
| GUUCUGUUGGCGUAAUGGUAACGCGUCUCCCUCCUAAGGAACAGACUGCCGGUUCGAGUCCCGUACGGAGCG [C5U G41A A42C G50C A70G] | 0.535 |
| GUUCUGUUGGCGUAAUGGUAACACGUCUCCCUCCUAAGGAGAAGACUGCGGGUUCGAGUCCGGUACGGAACG [C5U G23A C62G] | 0.538 |
| GUUCUGUUGGCGUAAUGGUAACGCGUCUCCCUCCUAAGAAGAAGACUGCGUGUUCGACUCCCGUACGGAACG [C5U G39A G51U G58C] | ≤ 0.5 |
| GUUCUGUUGGCGUAAUGGUAACGCGUCUCCCUCCUAACGAGCAGACUGCGGGUUCGAGUCCCAUACGGAACG [C5U G38C A42C G63A] | ≤ 0.5 |
| GUUCUGUUGGCGUAAUGGUAACGCCUCUCCCUCCUAAGGAGUAGACUGCGGGUUCGAGUCCGGUACGGAACG [C5U G25C A42U C62G] | ≤ 0.5 |
| GUUCUGUUGGCGUAAUGGUAACGCGUCUCCCUCCUAAGGAAAAGACUGCGGGUUCGAGUCCCGUACGGACCG [C5U G41A A70C] | 0.695 |
| GUUCUGUUGGCGUAAUGGUAACGCGUCUCCCUCCUAAGAAGAAGACUGCGGGUUCGAGUCCCGUACGGCACG [C5U G39A A69C] | 0.647 |
| GUUCUGUUGGCGUAAUGGUAACGCAUCUCCCUCCUAAGGAGAAGACUGCGCGUUCCAGUCCCGUACGGUACG [C5U G25A G51C G56C A69U] | ≤ 0.5 |
| GUUCUGUUGGCGUAAUGGUAACGCAUCUCCCUCCUAUGGCGAAGACUGCGGGUUCGAGUCACGUACGGAACG [C5U G25A A37U A40C C61A] | ≤ 0.5 |
| GUUCUGUUGGCGUAAUGCUAACGCGUCUCCCUCCUAAGGAGAAGUCUGCGGGUUCGAGUCCCGUACGGAACG [C5U G18C A45U] | ≤ 0.5 |
| GUUCUGUUGGCGUAAUGGUAACGCGUCUCCCUCCUAACGAGAAGAUUGCGGGUUCGAGUUCCGUACGGAACG [C5U G38C C46U C60U] | ≤ 0.5 |
| GUUCUGUUGGCGUAAUGGUAACGCAUCUCCCUCCUAAGGAGAAGACUGCGGGUUCGAGUCCCGUACGGACCG [C5U G25A A70C] | 0.796 |
| GUUCUGUUGGCGUAAUGGUAACACGUGUCCGUCCUAAGGAGAAGACUGCCGGUUCGACUCCCGUACGGAACG [C5U G23A C27G C31G G50C G58C] | 0.557 |
| GUUCUGUUGGCGUAAUGGUAACACGUCUCCCUCCAAAGGAGAAGACUGCGGGUUCGAGUCCCGUACGGAACG [C5U G23A U35A] | ≤ 0.5 |
| GUUCUGUUGGCGUAAUGCUAAUGCGUCUCCCUCCUAAGGAGAAGACUGCAGCUUCGAGUCCCGUACGGAACG [C5U G18C C22U G50A G52C] | ≤ 0.5 |
| GUUCUGUUGGCGUAAUGGUAACACGUCUCCCUCCUGAGGAGAAGACUGCGGGUUCGAGUCCCGUACGGAACG [C5U G23A A36G] | 0.618 |
